Experimental data published in ChEMBL document CHEMBL1146034, “Synthesis, DNA affinity, and antiprotozoal activity of linear dications: Terphenyl diamidines and analogues” (J Med Chem, 2006).
Activity calls are given as the source filed them. No cut-off for these calls is given here.

Columns and labels:
Mus musculus [1] = experiment: Antiprotozoal activity in mouse infected with Trypanosoma brucei rhodesiense STIB900 measured as survival upto 60 days at 25 mg/kg, po; assay type: functional, organism-based; parameters: dose 25 mg/kg
How it was run: (§1)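 Acute mouse model of T. b. rhodesiense STIB900 infection. Compound was given for 4 days, either intraperitoneally or orally, at the stated dose, with untreated infected controls. Read-outs were the number of mice alive and parasite-free at 60 days and the average days of survival.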

[2] = tested on: Trypanosoma brucei rhodesiense; experiment: Antiprotozoal activity against Trypanosoma brucei rhodesiense STIB900; assay type: functional, organism-based
How it was run: (§2)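 Run in vitro against T. b. rhodesiense strain STIB900 or P. falciparum strain K1. Values are from duplicate determinations.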

Plasmodium falciparum = experiment: Antiprotozoal activity against Plasmodium falciparum K1; assay type: functional, organism-based; how it was run: as §2
Mus musculus [3] = experiment: Antiprotozoal activity in mouse infected with Trypanosoma brucei rhodesiense STIB900 measured as average days of survival at 25 mg/kg, po; assay type: functional
How it was run: (§3)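 Acute STIB900 mouse model. Dosing ran for 4 days, given ip or po. The read-out was average days of survival post infection. Mice surviving 60 days parasite-free were scored as cures. Untreated infected mice served as controls.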

Mus musculus [4] = experiment: Antiprotozoal activity in mouse infected with Trypanosoma brucei rhodesiense STIB900 measured as survival upto 60 days at 20 mg/kg, ip; assay type: functional, organism-based; parameters: dose 20 mg/kg; how it was run: as §1
Mus musculus [5] = experiment: Antiprotozoal activity in mouse infected with Trypanosoma brucei rhodesiense STIB900 measured as average days of survival at 5 mg/kg, ip; assay type: functional; settings: route intraperitoneal; how it was run: as §3
Mus musculus [6] = experiment: Antiprotozoal activity in mouse infected with Trypanosoma brucei rhodesiense STIB900 measured as survival upto 60 days at 5 mg/kg, ip; assay type: functional, organism-based; parameters: dose 5 mg/kg; how it was run: as §1
Mus musculus [7] = experiment: Antiprotozoal activity in mouse infected with Trypanosoma brucei rhodesiense STIB900 measured as average days of survival at 20 mg/kg, ip; assay type: functional; settings: route intraperitoneal; how it was run: as §3
[8] = Half life in B6C3F1 mouse liver microsome; assay type: ADME; settings: liver microsomes
How it was run: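 Pooled male B6C3F1 mouse liver microsomes (0.5 mg/mL protein) in 100 mM phosphate pH 7.4 with 5 mM MgCl2 and 0.5% DMSO, run in duplicate. After 3 min preincubation at 37 °C, 2 mM NADPH started the reaction. Acetonitrile quench at 0–30 min, then LC-MS/MS (positive MRM). t1/2 = 0.693/slope of ln % parent remaining versus time.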

L6 = experiment: Cytotoxicity against rat L6 cells; assay type: functional, cell-based
Mus musculus [9] = experiment: Antiprotozoal activity in mouse infected with Trypanosoma brucei rhodesiense STIB900 measured as average days of survival at 100 mg/kg, po; assay type: organism-based; parameters: dose 100 mg/kg, route oral; settings: in vivo; how it was run: as §3
Mus musculus [10] = experiment: Antiprotozoal activity in mouse infected with Trypanosoma brucei rhodesiense STIB900 measured as survival upto 60 days at 100 mg/kg, po; assay type: functional, organism-based; parameters: dose 100 mg/kg; how it was run: as §1

With `N=C(NO)c1ccc(-c2ccc(-c3ccc(/C(N)=N/O)cc3)cc2)o1` the Activity (Mus musculus [1]) was “inactive”, the IC50 [2] was 67 µM and the IC50 (Plasmodium falciparum) was 6.6 µM. It also gave a Survival (Mus musculus [3]) of 16 days.

For `N=C(N)c1ccc(-c2ccc(-c3ccc(C(=N)N)cc3)o2)cc1` [FURAMIDINE], the Activity (Mus musculus [4]) was “inactive”, the Survival (Mus musculus [5]) was 35.5 days and the Activity (Mus musculus [6]) was “inactive”. For the same molecule, the Survival (Mus musculus [7]) was >52.5 days.

In the case of `N=C(N)c1ccc(-c2ccc(-c3ccc(C(=N)N)cc3)nc2)cc1`, the Activity (Mus musculus [4]) is reported as “Active”, the IC50 [2] is reported as 0.002 µM and the Survival (Mus musculus [5]) is reported as >42 days. The IC50 (Plasmodium falciparum) was 0.01 µM and the Survival (Mus musculus [7]) was >60 days.

In the case of `CONC(=N)c1ccc(-c2ccc(-c3ccc(C(=N)NOC)cc3)o2)cc1` [PAFURAMIDINE], the Survival (Mus musculus [3]) is reported as >60 days and the half-life [8] is reported as < 0.25 h.

With `N=C(NO)c1ccc(-c2ccc(-c3ccc(/C(N)=N\O)cc3)cc2C(F)(F)F)cc1` the Activity (Mus musculus [1]) was “inactive”, the IC50 [2] was 29.9 µM and the IC50 (Plasmodium falciparum) was 3.1 µM. For the same molecule, the IC50 (L6) was 13.3 µM and the Survival (Mus musculus [3]) was 9 days.

With `N=C(N)c1ccc(-c2ccc(-c3ccc(C(=N)N)cc3)c(C(F)(F)F)c2)cc1` the IC50 [2] was 0.048 µM, the Survival (Mus musculus [5]) was 17.25 days and the Activity (Mus musculus [6]) was “inactive”. The IC50 (Plasmodium falciparum) was 0.015 µM and the IC50 (L6) was 9.4 µM.

With `N=C(N)c1ccc(-c2ccc(-c3ccc(C(=N)N)cc3)c(F)c2)cc1` the IC50 [2] was 0.002 µM, the Survival (Mus musculus [5]) was >51.75 days and the Activity (Mus musculus [6]) was “inactive”. For the same molecule, the IC50 (Plasmodium falciparum) was 0.001 µM.

With `N=C(NO)c1ccc(-c2ccc(-c3ccc(/C(N)=N\O)cc3)nc2)cc1` the IC50 [2] was 9.3 µM, the IC50 (Plasmodium falciparum) was 7.6 µM and the IC50 (L6) was > 184 µM. For the same molecule, the Survival (Mus musculus [9]) was > 35.75 days.

In the case of `N=C(N)c1ccc(-c2cnc(-c3ccc(C(=N)N)cc3)nc2)cc1`, the Survival (Mus musculus [5]) is reported as 23.5 days, the Activity (Mus musculus [6]) is reported as “inactive” and the IC50 (Plasmodium falciparum) is reported as 0.0005 µM.

For `N=C(NO)c1ccc(-c2ccc(-c3ccc(/C(N)=N\O)cc3)cc2)cc1`, the Activity (Mus musculus [10]) was “inactive”, the IC50 [2] was 22.8 µM and the IC50 (Plasmodium falciparum) was > 11.8 µM. The IC50 (L6) was > 211 µM and the Survival (Mus musculus [9]) was 24.75 days.

With `N=C(N)c1ccc(-c2ccc(-c3ccc(C(=N)N)cc3)cc2)cc1` the IC50 [2] was 0.005 µM, the IC50 (Plasmodium falciparum) was 0.001 µM and the Survival (Mus musculus [7]) was >47.75 days.

For `N=C(N)c1ccc(-c2ccc(-c3ccc(C(=N)N)cn3)cc2)nc1`, the IC50 [2] was 0.047 µM, the Survival (Mus musculus [5]) was >60 days and the IC50 (Plasmodium falciparum) was 0.01 µM.

For `CONC(=N)c1ccc(-c2cnc(-c3ccc(C(=N)NOC)cc3)nc2)cc1`, the Activity (Mus musculus [1]) was “inactive”, the IC50 [2] was 49 µM and the IC50 (Plasmodium falciparum) was 5.7 µM. For the same molecule, the IC50 (L6) was > 177 µM, the Survival (Mus musculus [3]) was 12.5 days and the half-life [8] was > 1.5 h.

For `CONC(=N)c1ccc(-c2ccc(-c3ccc(C(=N)NOC)cc3)c(F)c2)cc1`, the Activity (Mus musculus [1]) was “inactive”, the IC50 [2] was 51.5 µM and the IC50 (Plasmodium falciparum) was 4.2 µM. For the same molecule, the IC50 (L6) was 8.5 µM, the Survival (Mus musculus [3]) was 37.25 days and the half-life [8] was > 1.5 h.

With `N=C(NO)c1ccc(-c2ccc(-c3ccc(/C(N)=N\O)cc3)cc2F)cc1` the Activity (Mus musculus [1]) was “inactive”, the IC50 (Plasmodium falciparum) was 0.925 µM and the IC50 (L6) was 29.1 µM. The Survival (Mus musculus [3]) was 22.25 days.

For `CO/N=C(/N)c1ccc(-c2ccc(-c3ccc(C(=N)NOC)cc3)nc2)cc1`, the Activity (Mus musculus [1]) was “inactive”, the IC50 [2] was 34.7 µM and the IC50 (Plasmodium falciparum) was 3.2 µM. For the same molecule, the IC50 (L6) was > 166 µM, the Survival (Mus musculus [3]) was >42.75 days and the half-life [8] was 0.917 h.

For `N=C(N)c1ccc(OCCCCCOc2ccc(C(=N)N)cc2)cc1` [PENTAMIDINE], the Activity (Mus musculus [4]) was “inactive” and the Survival (Mus musculus [7]) was >42.75 days.

In the case of `CO/N=C(\N)c1ccc(-c2ccc(-c3ccc(C(=N)NOC)cc3)cc2)o1`, the Activity (Mus musculus [1]) is reported as “inactive”, the IC50 [2] is reported as 24 µM and the IC50 (Plasmodium falciparum) is reported as 1.6 µM. The IC50 (L6) was > 205 µM and the Survival (Mus musculus [3]) was 6.25 days.

In the case of `CONC(=N)c1ccc(-c2ccc(-c3ccc(C(=N)NOC)cn3)cc2)nc1`, the Activity (Mus musculus [1]) is reported as “inactive”, the IC50 [2] is reported as 82.9 µM and the IC50 (Plasmodium falciparum) is reported as 1.2 µM. For the same molecule, the IC50 (L6) was > 158 µM, the Survival (Mus musculus [3]) was 12 days and the half-life [8] was > 1.5 h.

In the case of `CONC(=N)c1ccc(-c2ccc(-c3ccc(C(=N)NOC)cc3)c(C(F)(F)F)c2)cc1`, the Activity (Mus musculus [1]) is reported as “inactive”, the IC50 [2] is reported as 36.9 µM and the IC50 (Plasmodium falciparum) is reported as 3.8 µM. It also gave an IC50 (L6) of 42.2 µM and a Survival (Mus musculus [3]) of 7.25 days.

With `N=C(N)c1ccc(-c2ccc(-c3ccc(C(=N)N)o3)cc2)cc1` the Activity (Mus musculus [4]) was “inactive”, the IC50 [2] was 0.005 µM and the IC50 (Plasmodium falciparum) was 0.001 µM. For the same molecule, the IC50 (L6) was 56.1 µM and the Survival (Mus musculus [7]) was 21.25 days.

In the case of `N=C(N)c1ccc(-c2ccc(-c3ccc(C(=N)N)o3)cn2)cc1`, the IC50 [2] is reported as 0.002 µM, the Survival (Mus musculus [5]) is reported as >41.75 days and the IC50 (Plasmodium falciparum) is reported as 0.01 µM. For the same molecule, the IC50 (L6) was 30.9 µM and the Survival (Mus musculus [7]) was >53.5 days.

With `COc1cc(-c2ccc(C(=N)N)cc2)c(OC)cc1-c1ccc(C(=N)N)cc1` the IC50 [2] was 0.015 µM, the Survival (Mus musculus [5]) was >51.75 days and the IC50 (Plasmodium falciparum) was 0.037 µM. The IC50 (L6) was > 100 µM.

For `CONC(=N)c1ccc(-c2ccc(-c3ccc(C(=N)NOC)cc3)cc2)cc1`, the Activity (Mus musculus [10]) was “inactive”, the IC50 [2] was 13.8 µM and the IC50 (Plasmodium falciparum) was 0.371 µM. It also gave an IC50 (L6) of 118 µM.

With `CON=C(N)c1ccc(-c2ccc(-c3ccc(C(N)=NOC)cc3)cc2)cc1` the Survival (Mus musculus [9]) was 20.75 days and the half-life [8] was > 1.5 h.
